Source: PubChem BioAssay (several laboratories)
Hits are enriched below; roughly 5.5% of the tested compounds scored in any of these assays.
Yeast lifespan up: compounds extending yeast replicative lifespan, primary screen, S. cerevisiae, OD615; S. cerevisiae growth with nicotinamide; deaD strain in restrictive glucose medium; inhibition of the nicotinamide effect, % at 10 µM; 0.68% of 130,000 active; AID 775, 2007;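 active means inhibition above a set limit, placed 3 SD over the median of all compounds, cut at about 26% in these data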
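Test system: DeaD-strain S. cerevisiae / Buffer or medium: restrictive glucose medium / Also added: nicotinamide 1.5 mM / Doses: one concentration, 10 µM, DMSO 0.25% / Schedule: 48 h at 30 °C / Signal: OD615 measurement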
RAM inhibit: inhibitors of the yeast RAM network, primary screen, dse1pr::URA3 reporter, 5-FOA selection | 1.8% of 190,000 active | inhibition, % at 50 µM | S. cerevisiae dse1pr::URA3 reporter, 5-FOA growth OD615, 2 d; analog-sensitive cbk1-as2 kinase mutant strain;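 active means inhibition above a set limit, 3 SD over mean compound inhibition, cut at about 8.4% in these data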;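 further: inhibition rescues growth on 5-FOA so higher OD means more RAM inhibition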
Yeast growth inh: growth inhibitors of yeast BB579 in restrictive medium, primary screen, yeast lifespan-shortening project, S. cerevisiae | inhibition, % at 10 µM | 0.51% of 140,000 active | OD615, 48 h | AID 804, 2007;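 active means inhibition above a set limit, 3 SD over the mean compound inhibition, cut at about 44% in these data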
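System: Saccharomyces cerevisiae DeaD strain BB579, replicative lifespan model yeast | Buffer or medium: Restrictive glucose-based CSMM-D medium | Times: 4 h preincubation and 48 h exposure at 30 °C | Detection: OD615 turbidity measurement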
Cl transport mod: KCC2 cotransporter modulators, thallium flux, primary screen, cell-based, HEK293 KCC2, FluoZin-2 fluorescence, MLSMR; KCC2 cells, thallium flux FluoZin-2 fluorescence; B-score of Tl+ flux slope (higher = more flux/activation; lower = inhibition) at 10 µM; 2.2% of 190,000 active;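 active means thallium flux slope and its plate-corrected score both differing from the plate sample mean at a set confidence after two filtering rounds, in either direction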;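 further: slope of fluorescence scaled to starting intensity during 10 to 20 s after thallium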
WT yeast gro inh: growth inhibition of WT strain, primary screen, mitochondrial fusion inhibitor project, WT and mutant strains, chemical genetic. inhibition, % at 10 µM. AID 1362, 2008. 2.1% of 190,000 active. mitochondrial fusion phenotypic screen; in the data active means inhibition above about 58%; tested in S. cerevisiae
Of the large screens only hits and unclear results are named; the others gave an inactive call.

O=C(CCCl)N1CCCC2(CCCCC2)C1	none (no result: Yeast lifespan up, RAM inhibit, Yeast growth inh, WT yeast gro inh)
Cc1nccc(-c2cccc(NC(=O)Nc3ccc(Cl)cc3)c2)n1	none (no result: Yeast lifespan up, RAM inhibit, Yeast growth inh, WT yeast gro inh)
COc1cc2c(cc1NC(=O)Nc1ccccc1)oc1ccccc12	WT yeast gro inh 69
Cc1oc(-c2ccccc2)nc1CS(=O)CC(=O)O (configuration not stated)	Cl transport mod 2.9
Cc1ccc2c(c1)SC1=NC(c3ccccc3)(C(F)(F)F)NC(=O)N12 (configuration not stated)	none
CCc1cc2c(SCC(=O)Nc3cc(C)on3)ncnc2s1	none (no result: Yeast lifespan up, Yeast growth inh)
Cc1cc(/C=C(\C#N)C(=O)OCC(=O)NC(=O)NC(C)(C)C)c(C)n1CCC(C)C	none
O=C(/C=C/c1ccccc1)CC(O)(c1ccccc1)C(F)(F)C(F)F (configuration not stated)	Yeast lifespan up 40
CCC(C)[C@H](NC(=O)Nc1ccc(C)cc1C)C(=O)O (some centres not stated)	none (no result: Yeast lifespan up, RAM inhibit, Yeast growth inh, WT yeast gro inh)
COc1ccc(S(=O)(=O)N(CC(=O)NC2CC2)c2ccc(C)cc2)cc1	none (no result: Yeast lifespan up, Yeast growth inh)
COC(=O)c1cc(COC(=O)c2nc3nccc(C)n3n2)oc1C	none (no result: Yeast lifespan up, Yeast growth inh)
O=C(COC(=O)/C=C/c1ccccc1)Nc1cccc(Oc2ccccc2)c1	RAM inhibit 8.9
COC(=O)c1sc(S(=O)(=O)NCc2ccccc2)c(C(=O)OC)c1C	none
Cc1ccc2nc(N(CCCN(C)C)C(=O)c3ccc(Br)s3)sc2c1	WT yeast gro inh 90 (no result: Yeast lifespan up, Yeast growth inh)
O=C(CSCc1cnn(-c2ccccc2)c1-n1cccc1)N1CCN(Cc2ccccc2)CC1	WT yeast gro inh 63
O=C1C(Oc2ccccc2)C(c2cccs2)N1Cc1ccc2c(c1)OCO2 (configuration not stated)	none
COc1ccc(Cc2nn[nH]n2)cc1	WT yeast gro inh 91
O=c1c(Cl)c(Cl)cnn1-c1ccccc1	Yeast lifespan up 40.2
Cc1ccc(C(=O)N/C(=C\c2ccc(-c3ccc(Br)cc3)o2)C(=O)NC2CCS(=O)(=O)C2)cc1 (configuration not stated)	none
CCN(CC)CCNC(=O)/C(=C/c1cn(C)c2ccccc12)NC(=O)c1ccc(OC)c(OC)c1	none (no result: Yeast lifespan up, RAM inhibit, Yeast growth inh, WT yeast gro inh)
O=C(CSCC(=O)OCn1nnc2ccccc2c1=O)Nc1ccc(Cl)cc1	WT yeast gro inh 70
O=C(Nc1ccccc1)C1=C[C@H](c2csc3ccccc23)C[C@H](OCc2ccc(CO)cc2)O1	none (no result: Yeast lifespan up, Yeast growth inh)
CCCCN1C2=C(C(=O)CCC2)C(c2ccc(Cl)c(Cl)c2)C2=C1c1ccccc1C2=O (configuration not stated)	WT yeast gro inh 67 (no result: Cl transport mod)
COc1nc(-c2ccccc2)ncc1S(=O)(=O)c1ccccc1	none (no result: Yeast lifespan up, Yeast growth inh)
CC1CCCCN1c1nc(-c2ccncc2)nc2ccccc12 (configuration not stated)	WT yeast gro inh 59
Cc1sc(NC(=O)C(C)C)c(C(=O)Nc2ccccc2)c1C	none
COc1ccc2c(c1)CC/C(=C\C=C\c1ccccc1OC)C2=O	none (no result: Yeast lifespan up)
CCOc1ccc(NC(=O)CSCc2cnn(-c3ccccc3)c2-n2cccc2)cc1	RAM inhibit 10
Cc1ccc2nc(NC(=S)NC(=O)c3cccs3)sc2c1	Cl transport mod 9.2
COc1ccc(NC(=O)CNc2cccc(C#N)c2)cc1Cl	WT yeast gro inh 71 (no result: Cl transport mod)
Cc1ccc(C(=O)N/N=C2\CCCc3ccccc32)c(C)c1	none (no result: Yeast lifespan up, Yeast growth inh)
O=C(CSc1ccc2c(c1)OCCO2)NCCc1ccc(Cl)cc1Cl	RAM inhibit 8.4
O=C(CCn1cccc(C(F)(F)F)c1=O)Nc1cccc(C(F)(F)F)c1	none (no result: Yeast lifespan up, RAM inhibit, Yeast growth inh, WT yeast gro inh)
